MrgX1 antag: antagonists of human MrgX1 receptor; AID 588676; B-score at 10 µM; MRGX1-HEK293 calcium flux, Fluo-4, BAM8-22 antagonism; stronger effect = lower value; Q96LB2; 310,000 compounds, 1.3% hits;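 active = calcium-response B-score plate-corrected more than 3 library SD below zero, starting fluorescence within 5 deviations, no agonist response on first addition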;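 note: peak minus trough fluorescence over baseline after final BAM8-22 challenge near maximal dose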
Target sequence (Q96LB2 whole entry, looked up): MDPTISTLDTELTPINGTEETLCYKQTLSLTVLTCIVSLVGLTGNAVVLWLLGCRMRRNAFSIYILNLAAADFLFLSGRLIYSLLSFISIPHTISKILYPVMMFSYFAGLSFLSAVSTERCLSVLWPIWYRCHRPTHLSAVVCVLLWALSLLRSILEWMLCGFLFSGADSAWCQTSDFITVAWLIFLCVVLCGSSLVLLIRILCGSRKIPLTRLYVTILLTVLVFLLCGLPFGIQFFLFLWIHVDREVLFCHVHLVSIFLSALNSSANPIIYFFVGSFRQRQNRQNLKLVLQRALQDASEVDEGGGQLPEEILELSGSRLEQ
RGS4 pot: potentiators or activators of RGS4 | 310,000 compounds, 0.92% hits | HEK293 M3R/inducible RGS4, carbachol calcium flux Fluo4; stronger effect = lower value | B-score at 10 µM | AID 463111;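 active = B-score of the integrated calcium signal more than 4 SD below the library mean, with starting fluorescence not abnormally high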;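 note: negative B-score means reduced calcium response which marks RGS4 activation or potentiation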
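Test system: HEK293 cells with stable M3R and inducible RGS4; also added: carbachol at ECmax as muscarinic agonist stimulus; schedule: dye loading 30 min 37 °C, buffer rest 30 min RT; technique: kinetic calcium fluorescence imaging with Fluo4-AM dye, 2 µM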
RGS4 inh: inhibitors of human RGS4; 310,000 compounds, 0.45% hits; AID 463165; HEK293 M3R/RGS4 inducible, Fluo-4 calcium flux; stronger effect = higher value; triggered by carbachol at its EC20; P49798; B-score at 10 µM;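 active = B-score, a plate-corrected calcium signal, over three deviations above library mean, with baseline fluorescence within five deviations of library mean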;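 note: RGS4 expression induced by doxycycline in cells with stable M3 receptor; B-score is computed from the integrated fluorescence ratio over baseline after carbachol; higher B-score means a larger calcium signal and so more RGS4 inhibition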
Target sequence (P49798 whole entry, looked up): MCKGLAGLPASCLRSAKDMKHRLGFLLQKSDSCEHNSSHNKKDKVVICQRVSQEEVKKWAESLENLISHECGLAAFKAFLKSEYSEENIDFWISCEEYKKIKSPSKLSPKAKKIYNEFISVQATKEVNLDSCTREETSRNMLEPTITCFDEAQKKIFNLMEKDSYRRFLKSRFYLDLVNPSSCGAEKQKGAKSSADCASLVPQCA
MrgX1 allo act: human MrgX1 positive allosteric modulation, primary screen | Q96LB2 | MrgX1-HEK293, Fluo-4 calcium flux, FDSS; stronger effect = higher value | B-score at 10 µM | 310,000 compounds, 0.63% hits;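 active = plate-corrected calcium response at least 3 library SD above typical, normal starting fluorescence, not activating the receptor alone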;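 note: compound read alongside a low EC10 to EC30 dose of BAM8-22 agonist; peak minus trough fluorescence over baseline measured at the second addition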
MrgX1 ag: human MrgX1 receptor agonism, primary screen; MrgX1-HEK293 cells, Fluo-4 calcium fluorescence, agonist mode; stronger effect = higher value; AID 588627; Q96LB2; B-score at 10 µM; 310,000 compounds, 0.44% hits;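 active = calcium response B-score plate-corrected fluorescence ratio at least 3 library SD, with starting fluorescence B-score inside 5 SD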
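System: HEK293 cells stably expressing human MrgX1 receptor; Dosing: test compound in the initial addition of three; Schedule: overnight plating, then 30 min 37 °C plus 30 min room-temperature dye loading; Detection: kinetic calcium dye fluorescence, Fluo-4 NW; Controls: per-plate positive and negative controls for Z′ factor.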
MrgX1 ag reconf: confirmation of human MrgX1 receptor agonists; activation, % at 10 µM; shares compounds with MrgX1 ag; 600 compounds, 78% hits; MrgX1-HEK293, Fluo-4 calcium fluorescence, FDSS; AID 602412;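 active = calcium signal rise, corrected for plate position, at least 3 library SD high, with starting brightness within 5 such deviations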
HEK293 Ca flux: counter-screen for MrgX1 antagonists: effect in parental HEK293 cells | AID 624111 | 4,000 compounds, 2% hits | Fluo-4 calcium fluorescence, FDSS | fluorescence ratio F(max-min)/F0 at 10 µM | shares compounds with MrgX1 antag;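 active = duplicate-averaged calcium fluorescence ratio at least three times the standard deviation of buffer wells, a nonspecific response in parental cells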
HEK293 Ca counter: activity in parental HEK293 cells without MrgX1; parental HEK293 calcium flux, Fluo-4 fluorescence ratio; stronger effect = higher value; AID 624114; fluorescence ratio F(max-min)/F0 at 10 µM; 4,000 compounds, 0.4% hits; shares compounds with MrgX1 antag;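 active = calcium fluorescence ratio, averaged over duplicates, at least 3 SD of the buffer-well ratio, meaning a nonspecific response in receptor-free cells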;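 note: untransfected parental HEK293 lacking MrgX1 used as counterscreen for MrgX1 allosteric activators; fluorescence change taken during the second addition on a kinetic imager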
HEK293 Ca cntr2: activity in parental HEK293 cells lacking MrgX1 receptor; shares compounds with MrgX1 antag; Fluo-4 calcium fluorescence (FDSS); stronger effect = higher value; fluorescence ratio F(max-min)/F0 at 10 µM; 4,000 compounds, 8.7% hits; AID 624115;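 active = calcium fluorescence ratio at least three times the spread of buffer wells, meaning a non-specific response in parental cells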
Hits are given with their value; . = inactive; / = not tested or not shown. A selection: hits, their analogues and other compounds. The true share with any hit is near 3.5%.

SMILES | MrgX1 antag | RGS4 pot | RGS4 inh | MrgX1 allo act | MrgX1 ag | MrgX1 ag reconf | HEK293 Ca flux | HEK293 Ca counter | HEK293 Ca cntr2
CCn1ncc(Br)c1C(=O)Nc1sc2c(c1C(=O)OC)CCC2 | . | . | . | . | . | / | / | / | /
COc1ccc(OC)c(NC(=O)c2sc3nc(Cc4ccccc4)cc(C(F)(F)F)c3c2N)c1 | . | . | . | . | . | / | / | / | /
Cc1cccc2c1N(CCCOc1ccccc1)C(=O)C2=O | . | . | . | . | 35 | 251% | . | . | 50
CC(C)[C@H](NC(=O)[C@H](Cc1ccccc1)n1c(=O)[nH]c2ccccc2c1=O)C(=O)N1CCC[C@H]1C(=O)O | . | . | . | . | . | / | / | / | /
O=c1c2cc(Br)ccc2nc(-c2cccc(C(F)(F)F)c2)n1O | . | . | . | . | 119 | 620% | . | . | 144
O=C(CNCC1CCCCC1)Nc1ccc(OC(F)(F)F)cc1 | . | . | . | . | 106 | 416% | . | . | 52
Cc1ccccc1C(=O)c1cccn1CC(=O)NCCCc1ccccc1 | . | . | . | . | . | / | / | / | /
CC1(c2ccc(OC(F)F)cc2)NC(=O)N(CC(=O)c2ccc3c(c2)OCO3)C1=O (centres undefined) | . | . | . | . | 35 | 176% | . | . | 55
NCC12CC3CC(C1)CC(c1ccc(Cl)cc1)(C3)C2 | . | -7.2 | . | . | 34 | 135% | . | . | .
CN(C)c1nc(N)c(C(=O)N=C(N)N)nc1Cl | . | . | . | . | 35 | 170% | . | . | .
N#CC1=C(SCc2ccccc2)NC(=O)CC1c1ccco1 (centres undefined) | . | . | . | . | 41 | 180% | . | . | .
CN(C(=O)c1ccncc1)c1ccccc1 | . | . | . | . | . | / | / | / | /
CN(Cc1ccccc1)C(NC(=O)c1ccccc1)C(Cl)(Cl)Cl (centres undefined) | . | . | . | . | . | / | / | / | /
CC(C)C(OC(=O)c1cc2sccc2n1C)C(=O)NCC1CCCO1 (centres undefined) | . | . | . | . | . | / | / | / | /
CC1(c2ccc(OC(F)F)cc2)NC(=O)N(CC(=O)Nc2ccc(F)cc2)C1=O (centres undefined) | . | . | . | . | . | / | / | / | /
Cc1[nH]n(-c2ccccc2)c(=O)c1N=Nc1nccs1 | . | . | . | . | 66 | 261% | . | . | 51
CCOc1ccccc1NC(=O)COC(=O)C1CC(=O)N(c2c(C)cccc2C)C1 (centres undefined) | . | . | . | . | 28 | . | . | . | .
Cc1ccc(-c2n[nH]c(=O)c3ccccc23)cc1S(=O)(=O)NCC1CCCO1 (centres undefined) | . | . | . | . | 40 | 174% | . | . | .
Cc1ccc(C(=O)C2=C(O)C(=O)N(Cc3ccco3)C2c2cccc(Br)c2)o1 (centres undefined) | . | . | . | . | . | / | / | / | /
CCc1[nH]nc(C(=O)NC2CCCN(Cc3ccccc3F)C2)c1C (centres undefined) | . | . | . | . | . | / | / | / | /
CC(=Nc1ccccc1)c1sc2ccccc2c1O | . | . | . | . | 61 | 376% | . | . | 100
Cc1ccc(/C=C/C(=O)OCC(=O)N(CC(C)C)c2c(N)n(Cc3ccccc3)c(=O)[nH]c2=O)o1 | . | . | . | . | . | / | / | / | /
C[n+]1c(/C=C/c2ccc(O)cc2)ccc2ccccc21 | . | . | . | . | . | / | / | / | /
COc1ccc(C(=O)N/N=C2/SCC(=O)N2Cc2ccc3c(c2)OCO3)cc1OC | . | . | . | . | . | / | / | / | /
Cc1cc(C)cc(-n2cccc2/C=C2/C(=N)N3C(=NC2=O)SN=C3S(C)(=O)=O)c1 | . | . | . | . | . | / | / | / | /
SMILES | MrgX1 antag | RGS4 pot | RGS4 inh | MrgX1 allo act | MrgX1 ag | MrgX1 ag reconf | HEK293 Ca flux | HEK293 Ca counter | HEK293 Ca cntr2
O=c1c2cc(Cl)ccc2nc(-c2ccc(Cl)c(Cl)c2)n1O | . | -7.7 | . | . | 151 | 719% | . | . | 122
c1ccc2c(c1)nc(Nc1ccc3c(c1)OCO3)c1nnnn12 | . | . | . | . | 30 | 207% | . | . | .
c1coc(-c2nc3nc4ccccc4nc3n2CC2CCCO2)c1 (centres undefined) | . | . | . | . | . | / | / | / | /
Cc1cc(C)c(S(=O)(=O)ON2C(=O)c3ccccc3C2=O)cc1C | . | . | . | . | . | / | / | / | /
Cc1ccc(-c2csc3ncnc(NCCC(=O)O)c23)cc1 | . | . | . | . | . | / | / | / | /
O=C(Nc1ccnn1C1CCN(Cc2cc3ccccc3[nH]2)CC1)C1CCOC1 (centres undefined) | . | . | . | . | 29 | 339% | . | . | 73
CN1CCCN(Cc2ccccc2Br)CC1 | . | . | . | . | . | / | / | / | /
NC(N)=N/N=C/c1ccccc1 | . | . | . | . | . | / | / | / | /
O=C(O)CCCCCn1c(O)c(C=C2N=c3ccccc3=N2)sc1=S | . | . | . | . | . | / | / | / | /
CCc1ccc(S(=O)(=O)/N=C2\C=C(NS(=O)(=O)c3ccccc3)C(=O)c3ccccc32)cc1 | / | . | . | / | / | / | / | / | /
CCc1ccc2[nH]c(O)c(N=NC3=NC(=O)CS3)c2c1 | . | . | . | . | . | / | / | / | /
CCC(=O)NC(c1cccc([N+](=O)[O-])c1)c1c(OC(C)=O)ccc2ccccc12 (centres undefined) | . | . | . | . | . | / | / | / | /
Cc1ccc(C(=O)NNC(=S)NC(=O)c2ccc(Cl)cc2)cc1 | . | . | . | . | 132 | 747% | . | . | 138
CCc1[nH]nc2c1C(c1ccc(Br)s1)C(C#N)=C(N)O2 (centres undefined) | . | / | / | . | 48 | 146% | . | . | .
CCCCn1c(N)c(N(CC(C)C)C(=O)C(C)SCc2nc3sc(C)c(C)c3c(=O)[nH]2)c(=O)[nH]c1=O (centres undefined) | . | . | . | . | . | / | / | / | /
Cn1cc(C(=O)NS(=O)(=O)Nc2ccc(Br)cc2)c2ccccc21 | . | . | . | . | . | / | / | / | /
Cc1cc(Nc2ccc(Cl)cc2)nc(N)n1 | . | . | . | . | 35 | 207% | . | . | .
COC(=O)CC1COc2ccccc2N1C(=O)/C=C/c1ccccc1 (centres undefined) | . | . | . | . | . | / | / | / | /
CCN(CC)c1ncnc2c1[nH]c1ccccc12 | . | . | . | . | 28 | 125% | . | . | .
O=S(=O)(Nc1c(O)ccc2ccccc12)c1ccc(F)cc1 | . | . | . | . | 40 | 81% | . | . | .

Screens deposited in PubChem by Johns Hopkins Ion Channel Center.
